“Also recorded” adds a separate entry of the source. Like-named read-outs stand apart in the source and are kept apart here.
Legend:
[1] = UV-vis spectra in KMOPS buffer pH 7.2; type: physicochemical; settings: for ε365 / ε405: 0.1 mM in KMOPS buffer; for ε365: 365 nm; for ε405: 405 nm; for λmax: 0.1 mM solution in KMOPS buffer
[2] = 1PE photolysis at 365 and 405 nm; type: physicochemical; settings: for Φu(365) quantum yield of photolysis / sensitivity (ε365Φu): 365 nm; for Φu(365) quantum yield of photolysis / Φu(405) quantum yield of photolysis: 0.1 mM in KMOPS buffer; for Φu(365) quantum yield of photolysis / sensitivity (ε365Φu) / Φu(405) quantum yield of photolysis / sensitivity (ε405Φu): pH 7.2; for sensitivity (ε365Φu) / sensitivity (ε405Φu): KMOPS buffer; for Φu(405) quantum yield of photolysis / sensitivity (ε405Φu): 405 nm; for yield of DA or sulpiride released (365 nm): photolysis at 365 nm; for yield of DA or sulpiride released (365 nm) / yield of DA or sulpiride released (405 nm): measured by HPLC, KMOPS pH 7.2; for yield of DA or sulpiride released (405 nm): photolysis at 405 nm
Summary of the method: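 Test compound at 0.1 mM in KMOPS buffer (100 mM KCl, 10 mM MOPS, adjusted to pH 7.2 with KOH), irradiated with one-photon light. Released dopamine quantified by HPLC to give chemical yield.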

2-photon excitation = type: physicochemical; settings: excitation at 740 nm, KMOPS buffer pH 7.2
Summary of the method: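 Two-photon uncaging of test compound in KMOPS buffer (100 mM KCl and 10 mM MOPS, brought to pH 7.2 with KOH), with excitation at 740 nm.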

[3] = Spontaneous hydrolysis in the dark, buffer, by HPLC; type: physicochemical; settings: 100-μM solution in KMOPS buffer pH 7.2, HPLC
[4] = molecular target: T1, D2 receptors on substantia nigra dopamine neurons (Mus musculus, UniProt P61168); type: cell-based
human D2 receptors = settings: cited from earlier work
rat D2 receptors = settings: cited from earlier work
[5] = molecular target: T1, D2 receptors on substantia nigra dopamine neurons; type: cell-based; settings: CyHQ-sulpiride 5 μM, 1 s flash; quinpirole 300 nM or dopamine 1 μM
D2 receptor = settings: cited from earlier work
[6] = pH 7.2; cited from earlier work

T1 sequence (P61168 whole entry): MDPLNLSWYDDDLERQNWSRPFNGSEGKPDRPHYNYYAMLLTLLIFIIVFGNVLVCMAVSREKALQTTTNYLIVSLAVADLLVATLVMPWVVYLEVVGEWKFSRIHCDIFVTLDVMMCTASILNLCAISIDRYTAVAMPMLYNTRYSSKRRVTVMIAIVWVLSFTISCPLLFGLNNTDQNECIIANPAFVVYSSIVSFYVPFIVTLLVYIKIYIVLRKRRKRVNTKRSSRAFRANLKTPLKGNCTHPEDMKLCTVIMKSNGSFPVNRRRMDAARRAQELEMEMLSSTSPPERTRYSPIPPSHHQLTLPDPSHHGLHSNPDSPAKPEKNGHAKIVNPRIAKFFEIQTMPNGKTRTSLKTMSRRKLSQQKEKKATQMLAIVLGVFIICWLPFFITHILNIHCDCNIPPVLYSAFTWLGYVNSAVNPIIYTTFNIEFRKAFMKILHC

N#Cc1c(O)ccc2ccc(COc3ccc(CCN)cc3OCc3ccc4ccc(O)c(C#N)c4n3)nc12 [(CyHQ)2-O,O-DA, 2,2′-(((4-(2-Aminoethyl)-1,2-phenylene)bis(oxy))bis(methylene))bis(7-hydroxyquinoline-8-carbonitrile)]
ε365 [1]: 5480 M^–1 cm^–1
ε405 [1]: 324 M^–1 cm^–1
λmax [1]: 364 nm
Φu(365) quantum yield of photolysis [2]: 0.19
sensitivity (ε365Φu) [2]: 1044
Φu(405) quantum yield of photolysis [2]: 0.19
sensitivity (ε405Φu) [2]: 61
yield of DA or sulpiride released (365 nm) [2]: 16%
yield of DA or sulpiride released (405 nm) [2]: 15%
chemical yield of dopamine ([2]; range over 365 and 405 nm photolysis): 15–16%
photochemical quantum yield ([2]; wavelength not stated in the sentence (1PE)): 0.19
δu 2-photon uncaging action cross-section (2-photon excitation): 0.12 GM
dark stability: no spontaneous hydrolysis in the dark observed within the time given [3]: 100 h

CCN1CCCC1CNC(=O)c1cc(S(N)(=O)=O)ccc1OC (stereo not drawn) [sulpiride]
effect on CyHQ-O-DA flash response ([4]; sulpiride 500 nM, CyHQ-O-DA 150 μM): all response was blocked
reversal of the dark current produced by CyHQ-O-DA ([4]; sulpiride 1 μM, CyHQ-O-DA 1 mM in the dark): unable to fully reverse the effect
Ki (human D2 receptors): 9.4 nM
Ki (rat D2 receptors): 6.9 nM

NCCc1ccc(O)c(O)c1 [dopamine]
rise time of current from 10 to 90% of the peak ([4]; iontophoretically applied dopamine (1 M, 10 ms 100 nA pulse)): 270 ms
rise time of current from 10 to 90% of the peak ([4]; synaptically released dopamine (IPSC, single stimulation)): 141 ms
time constant of decay τ of D2 current after CyHQ-sulpiride photolysis [5]: 307 ms
koff (D2 receptor): 1.69 min^–1

(8-Cyano-7-hydroxyquinolin-2-yl)methyl(3,4-dihydroxyphenethyl)carbamate [CyHQ-N-DA]
ε365 [1]: 6700 M^–1 cm^–1
ε405 [1]: 251 M^–1 cm^–1
λmax [1]: 364 nm
Φu(365) quantum yield of photolysis [2]: 0.19
sensitivity (ε365Φu) [2]: 1283
Φu(405) quantum yield of photolysis [2]: 0.20
sensitivity (ε405Φu) [2]: 50
yield of DA or sulpiride released (365 nm) [2]: 60%
yield of DA or sulpiride released (405 nm) [2]: 49%
δu 2-photon uncaging action cross-section (2-photon excitation): did not photolyze through 2PE; also recorded: n.p. ^c
dark stability: no spontaneous hydrolysis in the dark observed within the time given [3]: 24 h

COc1cc(C(Oc2ccc(CNC(=O)CCCC/C=C/C(C)C)cc2OC)C(=O)O)c([N+](=O)[O-])cc1OC (stereo not drawn)
decomposition in the dark in 24 h [6]: 1.7%

— PMC7101055 (ACS Chemical Neuroscience, 2020)
